{"source": "ChEMBL document CHEMBL2176935", "about": "“Discovery and lead optimization of a novel series of CC chemokine receptor 1 (CCR1)-selective piperidine antagonists via parallel synthesis” (J Med Chem, 2012)", "key": {"[1]": {"system": "Liver microsomes", "assay": "Stability in human liver microsomes assessed as compound remaining", "assay_type": "ADME, Microsome"}, "[2]": {"assay": "Thermodynamic solubility in pH 6.5 potassium phosphate buffer by HPLC method", "assay_type": "physicochemical", "settings": "read-out: Therm_solubility", "outline": "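Thermodynamic equilibrium solubility. Compound standard dissolved in methanol, with DMSO added if needed, and mixed 1:1 with 50 mM potassium phosphate pH 6.5. Vortexed, sonicated 30 s, shaken 15−24 h at room temperature, centrifuged. Quantified by HPLC-UV at 210 or 254 nm against a calibration curve.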"}, "[3]": {"assay": "Volume of distribution at steady state in mouse at 2.5 mg/kg, iv", "assay_type": "ADME, organism-based", "parameters": "dose 2.5 mg/kg, route intravenous", "settings": "in vivo, read-out: Vdss"}, "[4]": {"molecular_target": "T1, C-C chemokine receptor type 1 (Homo sapiens, UniProt P32246)", "T1 sequence (P32246 whole entry)": "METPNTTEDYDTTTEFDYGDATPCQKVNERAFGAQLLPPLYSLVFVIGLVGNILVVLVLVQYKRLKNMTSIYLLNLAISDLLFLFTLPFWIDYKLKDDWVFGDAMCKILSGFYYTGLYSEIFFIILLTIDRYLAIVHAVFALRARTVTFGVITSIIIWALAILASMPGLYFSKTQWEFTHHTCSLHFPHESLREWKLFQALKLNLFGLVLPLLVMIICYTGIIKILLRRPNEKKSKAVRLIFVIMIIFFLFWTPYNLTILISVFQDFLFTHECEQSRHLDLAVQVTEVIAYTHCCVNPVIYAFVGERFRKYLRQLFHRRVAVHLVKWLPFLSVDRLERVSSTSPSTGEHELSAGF", "assay": "Antagonist activity at CCR1 in human THP1 cells assessed as inhibition of CK-8beta-induced calcium flux by FLIPR", "assay_type": "functional, cell-based, THP-1"}, "[5]": {"assay": "AUC in mouse at 5.2 mg/kg, po", "assay_type": "ADME, organism-based", "parameters": "dose 5.2 mg/kg, route oral", "settings": "plasma"}, "[6]": {"system": "Liver", "assay": "Stability in mouse liver microsomes assessed as compound remaining", "assay_type": "ADME, Microsome"}, "[7]": {"assay": "Clearance in mouse at 2.5 mg/kg, iv", "assay_type": "ADME, organism-based", "parameters": "dose 2.5 mg/kg, route intravenous", "settings": "in vivo"}, "[8]": {"molecular_target": "C-C chemokine receptor type 5 (Homo sapiens, UniProt P51681)", "sequence (P51681 whole entry)": "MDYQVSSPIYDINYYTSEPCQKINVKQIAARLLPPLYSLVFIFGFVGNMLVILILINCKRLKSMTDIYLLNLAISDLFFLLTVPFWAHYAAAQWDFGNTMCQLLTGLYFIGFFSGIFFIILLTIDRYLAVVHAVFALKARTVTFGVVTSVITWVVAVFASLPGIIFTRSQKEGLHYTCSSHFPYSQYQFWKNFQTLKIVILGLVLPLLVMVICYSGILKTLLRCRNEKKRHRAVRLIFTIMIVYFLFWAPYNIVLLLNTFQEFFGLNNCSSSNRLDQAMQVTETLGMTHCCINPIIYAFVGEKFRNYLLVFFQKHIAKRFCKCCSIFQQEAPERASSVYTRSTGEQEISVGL", "assay": "Displacement of [125I]MIP-1beta from human CCR5 expressed in HT1080 cells by scintillation counting", "assay_type": "cell-based, HT-1080", "outline": "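SPA using membranes from HT1080 cells stably expressing RAGE-activated human CCR5, 10 μg protein per well, with PVT-WGA-PS beads. Compound 11-point 3-fold dilutions, 40 μM to 0.7 nM final. 125I-MIP-1β at 0.1 nM final. Incubated 4 h at room temperature, read on TopCount.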"}, "[9]": {"molecular_target": "C-C chemokine receptor type 2 (Homo sapiens, UniProt P41597)", "sequence (P41597 whole entry)": "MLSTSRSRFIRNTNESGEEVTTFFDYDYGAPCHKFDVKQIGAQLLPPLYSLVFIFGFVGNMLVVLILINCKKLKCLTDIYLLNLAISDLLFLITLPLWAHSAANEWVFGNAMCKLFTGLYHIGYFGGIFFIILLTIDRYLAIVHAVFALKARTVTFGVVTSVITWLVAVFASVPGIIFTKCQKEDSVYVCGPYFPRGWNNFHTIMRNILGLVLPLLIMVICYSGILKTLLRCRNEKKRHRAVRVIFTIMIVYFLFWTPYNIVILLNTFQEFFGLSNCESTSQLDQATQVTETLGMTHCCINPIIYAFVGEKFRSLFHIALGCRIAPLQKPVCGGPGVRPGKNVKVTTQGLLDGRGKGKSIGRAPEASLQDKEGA", "assay": "Displacement of [125I]MCP1 from CCR2 in human THP1 cells", "assay_type": "cell-based, THP-1"}, "[10]": {"molecular_target": "Cytochrome P450 2C19 (Homo sapiens, UniProt P33261)", "sequence (P33261 whole entry)": "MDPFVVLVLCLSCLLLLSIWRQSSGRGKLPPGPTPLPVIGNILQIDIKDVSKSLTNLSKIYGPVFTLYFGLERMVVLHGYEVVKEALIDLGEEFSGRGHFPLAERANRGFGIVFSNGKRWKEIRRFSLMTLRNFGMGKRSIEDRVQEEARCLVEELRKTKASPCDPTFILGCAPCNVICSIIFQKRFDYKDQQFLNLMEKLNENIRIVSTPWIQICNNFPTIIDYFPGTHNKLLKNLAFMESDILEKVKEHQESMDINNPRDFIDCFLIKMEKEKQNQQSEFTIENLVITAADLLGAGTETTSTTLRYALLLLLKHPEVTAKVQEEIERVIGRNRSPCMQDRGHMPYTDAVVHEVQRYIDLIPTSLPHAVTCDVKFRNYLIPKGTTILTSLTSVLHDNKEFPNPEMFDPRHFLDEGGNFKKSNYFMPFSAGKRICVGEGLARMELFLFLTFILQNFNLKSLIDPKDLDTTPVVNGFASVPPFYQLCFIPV", "assay": "Inhibition of recombinant CYP2C19 expressed in baculovirus-infected insect cells using fluorogeinc substrate", "assay_type": "ADME", "outline": "(§1)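 Recombinant CYP Supersomes premixed with fluorogenic substrate in potassium phosphate buffer and prewarmed 30 min at 37 °C with test substance. Reaction started with NADPH-regenerating system, incubated at 37 °C, then quenched with 80% acetonitrile/20% 0.5 M TRIS-base.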"}, "[11]": {"assay": "Cmax in mouse at 5.2 mg/kg, po", "assay_type": "ADME, organism-based", "parameters": "dose 5.2 mg/kg, route oral", "settings": "in vivo"}, "[12]": {"molecular_target": "T2, C-C chemokine receptor type 1 (Rattus norvegicus, UniProt A6I4C9)", "T2 sequence (A6I4C9 whole entry)": "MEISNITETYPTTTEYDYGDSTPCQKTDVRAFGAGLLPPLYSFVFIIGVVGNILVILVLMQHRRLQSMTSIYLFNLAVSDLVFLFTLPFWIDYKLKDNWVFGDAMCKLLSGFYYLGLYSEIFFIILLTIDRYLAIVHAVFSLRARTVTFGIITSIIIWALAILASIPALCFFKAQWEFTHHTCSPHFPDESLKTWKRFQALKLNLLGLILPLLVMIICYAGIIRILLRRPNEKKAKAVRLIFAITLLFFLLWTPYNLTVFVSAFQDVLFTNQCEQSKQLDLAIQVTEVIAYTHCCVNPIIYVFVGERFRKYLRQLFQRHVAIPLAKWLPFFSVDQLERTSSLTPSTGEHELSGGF", "assay": "Displacement of [125I]MIP-1alpha from CCR1 in rat thioglycolate-elicited peritoneal cells incubated for 60 mins", "outline": "(§2)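 Cross-species binding using human 125I-MIP-1α at 0.08 nM final. Nonspecific binding measured with excess unlabeled ligand. Incubated 60 min at room temperature, washed, air-dried, filters gamma-counted. Cells were the mouse WEHI 274.1 line, rat thioglycollate-elicited peritoneal cells, and rabbit peripheral blood mononuclear cells.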"}, "[13]": {"assay": "AUC in mouse at 2.5 mg/kg, iv", "assay_type": "ADME, organism-based", "parameters": "dose 2.5 mg/kg, route intravenous", "settings": "plasma"}, "[14]": {"assay": "Half life in mouse at 5.2 mg/kg, po", "assay_type": "ADME, organism-based", "parameters": "dose 5.2 mg/kg, route oral", "settings": "in vivo"}, "[15]": {"assay": "Half life in mouse at 2.5 mg/kg, iv", "assay_type": "ADME, organism-based", "parameters": "dose 2.5 mg/kg, route intravenous", "settings": "in vivo"}, "[16]": {"assay": "Oral bioavailability life in mouse at 5.2 mg/kg", "assay_type": "ADME, organism-based", "settings": "in vivo"}, "[17]": {"molecular_target": "Voltage-gated inwardly rectifying potassium channel KCNH2 (Homo sapiens, UniProt Q12809)", "sequence (Q12809 whole entry)": "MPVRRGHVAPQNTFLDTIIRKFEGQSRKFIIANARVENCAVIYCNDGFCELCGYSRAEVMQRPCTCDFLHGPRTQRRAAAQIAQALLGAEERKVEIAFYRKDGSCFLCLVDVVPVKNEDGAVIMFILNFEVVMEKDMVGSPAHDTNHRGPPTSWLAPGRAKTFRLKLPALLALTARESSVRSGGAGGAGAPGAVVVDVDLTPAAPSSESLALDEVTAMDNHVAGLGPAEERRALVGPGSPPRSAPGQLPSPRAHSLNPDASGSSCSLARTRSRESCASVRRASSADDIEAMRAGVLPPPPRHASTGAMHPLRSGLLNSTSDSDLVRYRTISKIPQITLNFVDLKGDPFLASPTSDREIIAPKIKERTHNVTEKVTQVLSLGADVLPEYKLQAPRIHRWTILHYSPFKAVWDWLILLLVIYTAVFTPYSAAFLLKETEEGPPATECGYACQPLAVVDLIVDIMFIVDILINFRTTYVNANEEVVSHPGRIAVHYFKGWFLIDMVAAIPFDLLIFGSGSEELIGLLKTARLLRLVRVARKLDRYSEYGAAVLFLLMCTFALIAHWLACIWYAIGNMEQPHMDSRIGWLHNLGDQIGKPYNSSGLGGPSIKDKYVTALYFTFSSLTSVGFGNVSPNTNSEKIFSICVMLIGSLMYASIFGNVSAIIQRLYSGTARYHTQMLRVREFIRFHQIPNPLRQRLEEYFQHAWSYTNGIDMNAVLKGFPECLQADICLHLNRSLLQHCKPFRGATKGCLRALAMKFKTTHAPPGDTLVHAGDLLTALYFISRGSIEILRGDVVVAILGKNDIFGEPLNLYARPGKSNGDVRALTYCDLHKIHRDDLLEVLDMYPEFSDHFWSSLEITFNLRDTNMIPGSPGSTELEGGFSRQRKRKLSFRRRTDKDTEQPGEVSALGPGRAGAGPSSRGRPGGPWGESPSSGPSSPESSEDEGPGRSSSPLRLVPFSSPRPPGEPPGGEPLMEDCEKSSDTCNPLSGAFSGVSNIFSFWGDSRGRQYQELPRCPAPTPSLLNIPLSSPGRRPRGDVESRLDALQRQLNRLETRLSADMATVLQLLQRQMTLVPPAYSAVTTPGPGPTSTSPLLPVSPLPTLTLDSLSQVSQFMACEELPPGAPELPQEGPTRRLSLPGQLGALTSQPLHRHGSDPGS", "assay": "Inhibition of human ERG expressed in HEK293 cells assessed as reduction in peak tail current by whole cell patch clamp assay", "assay_type": "cell-based", "outline": "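Whole-cell patch clamp on HEK-293 cells stably expressing the hERG α subunit. Inhibition measured on peak tail current. Aqueous buffer at pH 7.4, room temperature, no protein present.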"}, "[18]": {"molecular_target": "Cytochrome P450 2C9 (Homo sapiens, UniProt P11712)", "sequence (P11712 whole entry)": "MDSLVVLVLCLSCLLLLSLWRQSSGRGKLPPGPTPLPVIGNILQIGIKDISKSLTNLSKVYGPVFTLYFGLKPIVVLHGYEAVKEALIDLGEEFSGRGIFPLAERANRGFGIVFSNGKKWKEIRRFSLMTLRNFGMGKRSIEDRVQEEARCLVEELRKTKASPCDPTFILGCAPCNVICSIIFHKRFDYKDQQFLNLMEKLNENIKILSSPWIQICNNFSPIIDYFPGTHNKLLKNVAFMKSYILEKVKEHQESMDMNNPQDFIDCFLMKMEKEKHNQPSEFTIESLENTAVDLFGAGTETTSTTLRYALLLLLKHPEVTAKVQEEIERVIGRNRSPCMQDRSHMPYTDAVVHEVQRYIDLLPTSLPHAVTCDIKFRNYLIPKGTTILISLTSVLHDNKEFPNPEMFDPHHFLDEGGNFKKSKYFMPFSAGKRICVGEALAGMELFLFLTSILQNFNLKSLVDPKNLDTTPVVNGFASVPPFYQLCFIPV", "assay": "Inhibition of recombinant CYP2C9 expressed in baculovirus-infected insect cells using fluorogeinc substrate", "assay_type": "ADME", "outline": "as §1"}, "[19]": {"molecular_target": "T3, Chemokine receptor (Oryctolagus cuniculus, UniProt Q9MYJ9)", "T3 sequence (Q9MYJ9 whole entry)": "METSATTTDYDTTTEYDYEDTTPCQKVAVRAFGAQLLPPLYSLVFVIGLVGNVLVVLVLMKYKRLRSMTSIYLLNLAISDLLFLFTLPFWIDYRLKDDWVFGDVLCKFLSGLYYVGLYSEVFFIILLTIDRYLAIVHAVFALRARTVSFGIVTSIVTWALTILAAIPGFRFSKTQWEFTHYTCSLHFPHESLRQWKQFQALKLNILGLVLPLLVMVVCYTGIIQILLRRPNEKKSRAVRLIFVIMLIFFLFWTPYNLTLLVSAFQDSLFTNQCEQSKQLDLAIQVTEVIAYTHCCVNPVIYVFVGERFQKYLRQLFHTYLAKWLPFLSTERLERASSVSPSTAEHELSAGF", "assay": "Displacement of [125I]MIP-1alpha from CCR1 in rabbit PBMCs incubated for 60 mins", "outline": "as §2"}, "[20]": {"molecular_target": "T1, C-C chemokine receptor type 1", "assay": "Displacement of [125I]MIP-1alpha from CCR1 in human THP1 cells", "assay_type": "cell-based, THP-1", "outline": "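THP-1 cells, 1 × 105, mixed with WGA PS SPA beads in RPMI 1640 (no phenol red) with 50 mM HEPES, 5 mM MgCl2, 1 mM CaCl2, 0.1% BSA. Compound in 3-fold dilutions, 8 μM to 140 pM final. [125I]-MIP-1α at 0.1 nM final. Incubated 12 h at room temperature, imaged by LEADseeker. Duplicates; IC50 from four-parameter logistic fit after nonspecific correction.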"}, "[21]": {"molecular_target": "C-C chemokine receptor type 3 (Homo sapiens, UniProt P51677)", "sequence (P51677 whole entry, looked up)": "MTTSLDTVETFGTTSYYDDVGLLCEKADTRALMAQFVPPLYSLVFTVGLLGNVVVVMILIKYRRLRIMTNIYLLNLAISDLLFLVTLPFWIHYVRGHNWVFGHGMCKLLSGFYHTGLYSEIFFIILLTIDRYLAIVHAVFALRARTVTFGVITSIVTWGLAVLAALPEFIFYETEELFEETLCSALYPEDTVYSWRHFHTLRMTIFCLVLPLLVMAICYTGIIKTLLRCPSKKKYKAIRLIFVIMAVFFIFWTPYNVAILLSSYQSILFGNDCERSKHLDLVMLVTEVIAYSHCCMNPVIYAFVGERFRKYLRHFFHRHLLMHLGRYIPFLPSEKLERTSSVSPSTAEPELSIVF", "assay": "Displacement of [125I]eotaxin from human CCR3 expressed in CHO CCR3/2 chimeric cells by scintillation counting", "assay_type": "cell-based", "outline": "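Compound 11-point 3-fold dilutions, 40 μM to 0.7 nM final. 125I-Eotaxin at 0.2 nM final. Incubated 3 h at room temperature; nonspecific binding set with 100 nM eotaxin. Duplicates.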"}, "[22]": {"molecular_target": "Cytochrome P450 3A4 (Homo sapiens, UniProt P08684)", "sequence (P08684 whole entry)": "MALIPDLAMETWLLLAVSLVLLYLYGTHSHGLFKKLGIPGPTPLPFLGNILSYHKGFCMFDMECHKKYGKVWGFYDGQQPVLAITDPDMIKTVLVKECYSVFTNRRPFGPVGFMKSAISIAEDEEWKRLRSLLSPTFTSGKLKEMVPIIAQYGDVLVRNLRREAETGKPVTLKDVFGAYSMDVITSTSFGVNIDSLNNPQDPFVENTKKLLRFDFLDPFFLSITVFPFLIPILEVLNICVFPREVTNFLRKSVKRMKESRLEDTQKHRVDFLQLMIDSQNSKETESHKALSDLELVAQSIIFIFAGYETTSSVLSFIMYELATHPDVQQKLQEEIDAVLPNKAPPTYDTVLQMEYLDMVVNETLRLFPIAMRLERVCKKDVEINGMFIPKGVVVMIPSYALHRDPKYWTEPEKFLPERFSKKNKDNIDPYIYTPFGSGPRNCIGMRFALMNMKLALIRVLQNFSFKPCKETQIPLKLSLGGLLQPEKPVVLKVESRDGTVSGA", "assay": "Inhibition of recombinant CYP3A4 expressed in baculovirus-infected insect cells using fluorogeinc substrate", "assay_type": "ADME", "outline": "as §1"}, "[23]": {"molecular_target": "Cytochrome P450 2D6 (Homo sapiens, UniProt P10635)", "sequence (P10635 whole entry)": "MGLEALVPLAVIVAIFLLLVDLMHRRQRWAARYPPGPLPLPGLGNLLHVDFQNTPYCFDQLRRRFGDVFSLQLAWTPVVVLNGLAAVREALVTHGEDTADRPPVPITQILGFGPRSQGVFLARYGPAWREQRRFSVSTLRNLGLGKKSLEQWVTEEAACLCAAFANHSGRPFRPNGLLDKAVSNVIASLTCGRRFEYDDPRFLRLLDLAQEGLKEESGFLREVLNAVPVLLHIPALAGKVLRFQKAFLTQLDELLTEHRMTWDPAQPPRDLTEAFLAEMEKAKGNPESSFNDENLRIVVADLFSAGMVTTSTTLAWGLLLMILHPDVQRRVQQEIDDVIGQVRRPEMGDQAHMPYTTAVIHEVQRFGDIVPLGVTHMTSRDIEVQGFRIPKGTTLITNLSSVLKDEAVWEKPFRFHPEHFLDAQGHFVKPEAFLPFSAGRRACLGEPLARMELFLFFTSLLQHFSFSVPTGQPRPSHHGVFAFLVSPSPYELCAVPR", "assay": "Inhibition of recombinant CYP2D6 expressed in baculovirus-infected insect cells using fluorogeinc substrate", "assay_type": "ADME", "outline": "as §1"}, "[24]": {"system": "Liver microsomes", "assay": "Stability in rat liver microsomes assessed as compound remaining", "assay_type": "ADME, Microsome"}, "[25]": {"molecular_target": "T4, C-C chemokine receptor type 1 (Mus musculus, UniProt P51675)", "T4 sequence (P51675 whole entry)": "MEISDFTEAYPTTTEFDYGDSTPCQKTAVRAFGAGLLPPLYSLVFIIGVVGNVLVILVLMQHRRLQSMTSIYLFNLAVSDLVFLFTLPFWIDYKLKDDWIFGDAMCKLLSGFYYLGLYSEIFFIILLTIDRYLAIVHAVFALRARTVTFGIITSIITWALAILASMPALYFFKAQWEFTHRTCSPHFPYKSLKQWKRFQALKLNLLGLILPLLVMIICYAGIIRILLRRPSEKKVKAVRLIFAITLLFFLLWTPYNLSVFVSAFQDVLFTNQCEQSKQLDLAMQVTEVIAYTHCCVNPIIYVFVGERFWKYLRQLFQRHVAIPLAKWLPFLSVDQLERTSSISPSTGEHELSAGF", "assay": "Displacement of [125I]MIP-1alpha from CCR1 in mouse WEHI 274.1 cells incubated for 60 mins", "assay_type": "cell-based", "outline": "as §2"}, "[26]": {"molecular_target": "T1, C-C chemokine receptor type 1", "assay": "Antagonist activity at CCR1 in human THP1 cells assessed as inhibition of MIP-1alpha-induced calcium flux by FLIPR", "assay_type": "functional, cell-based, THP-1", "outline": "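THP-1 cells loaded with fluo-3 AM and resuspended in assay buffer containing probenecid. Calcium flux was followed on FLIPR after adding MIP-1α at 20 nM. Compound effect was taken as the change in base-to-peak excursion relative to control. Run in duplicate.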"}}}
{"compound": "CC(C)[C@@H](NC(=O)c1ccccc1)C(=O)N1CCC(c2ccc(Cl)cc2)CC1", "values": [{"measurement": "Stability", "setting": "[1]", "value": 100, "unit": "%"}, {"measurement": "solubility thermodynamic", "setting": "[2]", "value": 1, "unit": "µg/mL"}, {"measurement": "Vd", "setting": "[3]", "value": 4.8, "unit": "L/kg"}, {"measurement": "IC50", "setting": "[4]", "value": 0.085, "unit": "µM"}, {"measurement": "AUC", "setting": "[5]", "value": 6.6, "unit": "µM·h"}, {"measurement": "Stability", "setting": "[6]", "value": 73, "unit": "%"}, {"measurement": "clearance", "setting": "[7]", "value": 12.5, "unit": "mL/min/kg"}, {"measurement": "IC50", "setting": "[8]", "value": "> 20", "unit": "µM"}, {"measurement": "IC50", "setting": "[9]", "value": "> 20", "unit": "µM"}, {"measurement": "IC50", "setting": "[10]", "value": "> 40", "unit": "µM"}, {"measurement": "Cmax", "setting": "[11]", "value": 3.1, "unit": "µM"}, {"measurement": "IC50", "setting": "[12]", "value": "> 30", "unit": "µM"}, {"measurement": "AUC", "setting": "[13]", "value": 5.9, "unit": "µM·h"}, {"measurement": "half-life", "setting": "[14]", "value": 5.2, "unit": "h"}, {"measurement": "half-life", "setting": "[15]", "value": 6.9, "unit": "h"}, {"measurement": "bioavailability", "setting": "[16]", "value": 52, "unit": "%"}, {"measurement": "IC50", "setting": "[17]", "value": 7, "unit": "µM"}, {"measurement": "IC50", "setting": "[18]", "value": "> 40", "unit": "µM"}, {"measurement": "IC50", "setting": "[19]", "value": 0.55, "unit": "µM"}, {"measurement": "IC50", "setting": "[20]", "value": 0.028, "unit": "µM"}, {"measurement": "IC50", "setting": "[21]", "value": "> 30", "unit": "µM"}, {"measurement": "IC50", "setting": "[22]", "value": "> 40", "unit": "µM"}, {"measurement": "IC50", "setting": "[23]", "value": "> 40", "unit": "µM"}, {"measurement": "Stability", "setting": "[24]", "value": 83, "unit": "%"}, {"measurement": "IC50", "setting": "[25]", "value": "> 25", "unit": "µM"}, {"measurement": "IC50", "setting": "[26]", "value": 0.015, "unit": "µM"}]}
